This note sets out measurements from ChEMBL document CHEMBL4024769, “Synthesis and Investigation of Photophysical and Biological Properties of Novel S-Containing Bacteriopurpurinimides” (J Med Chem, 2017).

Series [1] can be described thus: Drug uptake in skin tumor of F1 mouse implanted with mouse S37 cells assessed as normalized fluorescence at 2.5 mg/kg, iv measured after 30 mins post injection in presence of He-Ne laser radiation by local fluorescence spectroscopic analysis. It is filed as ADME, organism-based. To be noted: in vivo, 0.5 h. In outline:
(§1)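 S37 sarcoma-bearing immunocompetent F1 mice (18−22 g) given PS 2.5 mg/kg iv. Animals sacrificed at 0.25, 0.5, 2, 4 and 24 h, with three animals per time point. Skin, tumor and organ samples were read ex vivo by contact local fluorescence spectroscopy under He−Ne 632.8 nm excitation. Integrated 640−900 nm emission was normalized to the backscattered laser signal to give FN.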

The nature of series [2]: Phototoxicity against rat Sarcoma M1 cells implanted in rat assessed as volume of tumor parenchyma at 2.5 mg/kg, ip administered as single dose on day 11 after inoculation followed by 300 J/cm2 irradiation after 2.5 to 3 hrs measured on day 3 post photodynamic therapy by hematoxylin and eosin staining based assay (reference value: 70 +/- 4%). It is filed as functional. A digest of the protocol:
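Rat M1 sarcoma was implanted subcutaneously in the left thigh, with randomisation on day 10. A single 2.5 mg/kg ip dose was given on day 11, then 810 nm laser (0.51 W/cm2, 300 J/cm2, 10 min) after 2.5−3 h. Tumours were sectioned on days 1, 3 and 12 after PDT (controls days 12, 14, 23), five animals per point. Parenchyma and necrotic zone volumes were estimated on hematoxylin and eosin staining.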

Series [3] can be described thus: Phototoxicity against rat Sarcoma M1 cells implanted in rat assessed as mitotic index at 2.5 mg/kg, ip administered as single dose on day 11 after inoculation followed by 300 J/cm2 irradiation after 2.5 to 3 hrs measured on day 3 post photodynamic therapy (reference value: 1.84 +/- 0.04%). It is filed as functional. In outline: (§2)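 Rats with M1 sarcoma implanted subcutaneously in the left thigh were randomized on day 10, 25 per group. Single ip dose of 2.5 mg/kg on day 11; laser irradiation 2.5–3 h later at 810 nm, 0.51 W/cm2, 300 J/cm2, 10 min over a 1.5 cm field. Five rats sampled per time point for H&E histology, PCNA immunohistochemistry (1:200) and tumor volume. Untreated controls; Student's test, p < 0.05.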

The nature of series [4]: Phototoxicity against rat Sarcoma M1 cells implanted in rat assessed as tumor volume at 2.5 mg/kg, ip administered as single dose on day 11 after inoculation followed by 300 J/cm2 irradiation after 2.5 to 3 hrs measured on day 3 post photodynamic therapy (reference value: 1.6 +/- 0.3 mm3). It is filed as functional. A digest of the protocol: as §2
The nature of series [5]: Phototoxicity against mouse S37 cells implanted in F1 mouse assessed as tumor growth inhibition at 5 mg/kg, iv preincubated for 30 mins with subsequent 150 J/cm2 irradiation measured on day 15 post irradiation relative to control. It is filed as functional. To be noted: S37, light or radiation study, read-out: TGI. A digest of the protocol: (§3)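 S37 sarcoma mice treated on day 7 of tumor growth with compound iv; tumors 140–160 mm3 beforehand, droperidol 0.25 mg ip as anesthetic. LED irradiation at 800 ± 21 nm, 100 mW/cm2, 150 J/cm2, given 15 or 30 min after dosing. Controls got iv 0.9% NaCl. Volume = d1×d2×d3×0.52; TGI = […]×100%.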

The next series relates to Sarcoma M1. Put plainly: Phototoxicity against rat Sarcoma M1 cells implanted in rat assessed as tumor vasculature disruption at 2.5 mg/kg, ip administered as single dose on day 11 post inoculation followed by 300 J/cm2 irradiation after 2.5 to 3 hrs measured on day 2 post photodynamic therapy by CD31 dependent immunoimgaing. It is filed as functional, organism-based.
A short description of series [6]: Phototoxicity against rat Sarcoma M1 cells implanted in rat assessed as tumor volume at 2.5 mg/kg, ip administered as single dose on day 11 after inoculation followed by 300 J/cm2 irradiation after 2.5 to 3 hrs measured on day 1 post photodynamic therapy (reference value: 1.22 +/- 0.18 mm3). It is filed as functional. In outline: as §2
The nature of series [7]: Phototoxicity against mouse S37 cells implanted in F1 mouse assessed as tumor growth inhibition at 5 mg/kg, iv preincubated for 15 mins with subsequent 150 J/cm2 irradiation measured on day 15 post irradiation relative to control. It is filed as functional. To be noted: S37, light or radiation study, read-out: TGI. In outline: as §3
Series [8] can be described thus: Phototoxicity against mouse S37 cells implanted in F1 mouse assessed as tumor growth inhibition at 5 mg/kg, iv preincubated for 15 mins with subsequent 150 J/cm2 irradiation measured on day 8 post irradiation relative to control. It is filed as functional. To be noted: S37, light or radiation study, read-out: TGI. In outline:
as §3

Series [9] is described as follows: Phototoxicity against mouse S37 cells implanted in F1 mouse assessed as tumor growth inhibition at 2.5 mg/kg, iv preincubated for 15 mins with subsequent 150 J/cm2 irradiation measured on day 8 post irradiation relative to control. It is filed as functional. To be noted: S37, light or radiation study, read-out: TGI. A digest of the protocol:
as §3

Series [10] in a line: Drug uptake in skin tumor of F1 mouse implanted with mouse S37 cells assessed as normalized fluorescence at 2.5 mg/kg, iv measured after 15 mins post injection in presence of He-Ne laser radiation by local fluorescence spectroscopic analysis. It is filed as ADME, organism-based. To be noted: in vivo, 0.25 h. In outline: as §1
Series [11] can be described thus: Phototoxicity against mouse S37 cells implanted in F1 mouse assessed as tumor growth inhibition at 5 mg/kg, iv preincubated for 15 mins with subsequent 150 J/cm2 irradiation measured on day 18 post irradiation relative to control. To be noted: S37, light or radiation study, read-out: TGI. It is filed as functional. A digest of the protocol:
as §3

The structures appear in SMILES notation. Activity calls are given as the source filed them. The rule behind the calls is not given here.

For the compound `CCCO/N=C(\C)c1c(C)c2cc3nc(c4c5[nH]c(cc6nc(cc1[nH]2)[C@@H](C)[C@@H]6CC)c(C)c5C(=O)N(OCCC)C4=O)[C@H](CCC(=O)NCCSSCCNC(=O)CC[C@@H]1c2nc(cc4[nH]c(cc5nc(cc6[nH]c7c2C(=O)N(OCCC)C(=O)c7c6C)[C@H](CC)[C@H]5C)c(/C(C)=N/OCCC)c4C)[C@H]1C)[C@H]3C`, in series [1], the Flu intensity is given as 2.2 RU. Also, the Activity in series [2] was 23%; in [3] it was 1.84%; in [4] it was 0.59 mm3; in series [6] it was 1.13 mm3. Also, in [5], the inhibition in vivo at 5 mg/kg worked out at 100%. In addition, in the series on Sarcoma M1, the result was Active.

For `CCCO/N=C(\C)c1c(C)c2cc3nc(c4c5[nH]c(cc6nc(cc1[nH]2)[C@H](C)[C@H]6CC)c(C)c5C(=O)N(OCCC)C4=O)[C@@H](CCC(=O)OC)[C@@H]3C`, the inhibition in vivo at 5 mg/kg in series [7], in series [8] and in series [11] was 100% throughout. In addition, the inhibition in vivo at 2.5 mg/kg in [9] amounted to 100%. The Flu intensity in [10] is on record as 2.2 RU.
